# Compounds with a hit are over-represented: about 2.2% of the library has one in this group of screens.
# FID counter – counter-screen for HCV NS3 helicase inhibitors: DNA intercalator displacement | AID 1845 | DNA fluorescent intercalator displacement, fluorescence | 290,000 tested, 0.17% active | inhibition, % at 7.9 µM; in the data active = inhibition above about 37%;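 note: 0% = vehicle and 100% = reference compound; higher means more ethidium bromide displaced from hairpin DNA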
# HCV NS3 hel inh – inhibitors of Hepatitis C virus NS3 helicase | NS3 helicase DNA unwinding, Cy5 molecular beacon fluorescence | inhibition, % at 10.9 µM | 290,000 tested, 0.56% active | AID 1800;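 active = inhibition above the mean of all tested compounds plus 3 SD, set per campaign, cut at about 35% in these data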;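 note: 0% = DMSO wells and 100% = thioflavine S control wells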
#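 System: HCV NS3 helicase fragment; control set: DMSO and thioflavine S; technique: Cy5 fluorescence at 0 and 60 min, beacon hairpin quenching; reagent: beacon DNA duplex substrate plus ATP; replicates: singlicate; schedule: 1 h reaction at 25 °C, ATP-initiated; medium: MOPS buffer pH 6.5 with MgCl2, DTT, Tween20, BSA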
# GPR7 antag – human neuropeptides B/W receptor 1 antagonism; P48145; GPR7-expressing cells, fluorescence antagonist assay; inhibition, % at 4.4 µM; 290,000 tested, 1.1% active; in the data active = inhibition above about 16%, passing the limit was not always enough;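 note: cells stimulated with the agonist NPW; 0% = agonist with vehicle and 100% = vehicle without agonist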
# DAGLB inhibitor – blocks human DAGLB lipase activity; inhibition, % at 5.17 µM; 340,000 tested, 0.059% active; Q8NCG7; HEK293T DAGLB membrane lysate, EnzChek fluorogenic substrate; AID 504411; in the data active = inhibition above about 34%;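 note: 0% = enzyme with vehicle and 100% = wells lacking enzyme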
# Target sequence (Q8NCG7 whole entry, looked up): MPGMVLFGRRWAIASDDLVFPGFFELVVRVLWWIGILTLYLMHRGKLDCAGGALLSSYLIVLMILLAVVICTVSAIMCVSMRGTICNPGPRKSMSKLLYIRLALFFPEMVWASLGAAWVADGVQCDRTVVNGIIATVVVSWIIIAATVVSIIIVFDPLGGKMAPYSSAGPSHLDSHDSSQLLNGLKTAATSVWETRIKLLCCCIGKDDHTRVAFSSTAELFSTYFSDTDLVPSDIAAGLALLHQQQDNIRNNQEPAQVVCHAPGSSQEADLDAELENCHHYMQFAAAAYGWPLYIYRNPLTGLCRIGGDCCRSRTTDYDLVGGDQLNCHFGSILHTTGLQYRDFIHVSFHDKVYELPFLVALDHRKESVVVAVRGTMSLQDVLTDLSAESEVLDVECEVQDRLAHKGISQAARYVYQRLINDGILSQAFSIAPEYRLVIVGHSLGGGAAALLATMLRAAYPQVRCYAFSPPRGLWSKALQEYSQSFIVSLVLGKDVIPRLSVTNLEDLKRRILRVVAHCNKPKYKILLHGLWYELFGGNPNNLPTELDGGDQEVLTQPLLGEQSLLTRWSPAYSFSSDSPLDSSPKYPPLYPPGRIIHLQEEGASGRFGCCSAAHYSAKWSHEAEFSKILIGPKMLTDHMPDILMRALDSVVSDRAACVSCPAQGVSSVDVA
# GRK2 inh – human GRK2 inhibition via aptamer displacement. P25098. bead flow cytometry, FAM-aptamer displacement from GRK2. inhibition of aptamer binding, % at 10 µM. 330,000 tested, 0.59% active. AID 488847;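 active = inhibition of aptamer binding above 40%, roughly 3 SD of noise, on plates passing a quality check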;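 note: median bead fluorescence of bound FAM aptamer so fluorescent compounds give negative values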
# core dimer inh – HCV core protein dimerization inhibition; TR-FRET GST/Flag-core106 dimerization, 1536-well; inhibition, % at 5 µM; 300,000 tested, 0.33% active;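 active = inhibition above the mean of all tested compounds plus 3 SD, set per screening campaign, cut at about 45% in these data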
#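 Material: Tagged HCV core106 pair (GST and Flag) | Amount: GST-core106 13.5 nM, Flag-core106 17 nM | Medium: KF-containing HEPES buffer, pH 7.45, DTT, CHAPS, BSA | Reagent: Eu donor and XL665 acceptor anti-tag antibodies | Schedule: 4 h at 22.5 °C | Technique: Time-resolved FRET, ex 340 nm, em 617 and 671 nm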
# GRK2 inh confirm – confirmation of human GRK2 inhibitors displacing RNA aptamer. shares compounds with GRK2 inh. bead-bound GRK2, FAM-aptamer displacement, flow cytometry. aptamer displacement, % at 10 µM. 2,000 tested, 4% active. AID 504451;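 active = aptamer displacement above 40%, near three times the noise of non-fluorescent compounds, on plates passing quality checks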;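 note: negative values mostly reflect intrinsic compound fluorescence rather than true enhancement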
# Aptamer quench 1 – quenches fluorescent RNA aptamer, GRK2 hit artifact. Fluorescent RNA aptamer beads, quenching, flow cytometry; stronger effect = higher value. shares compounds with GRK2 inh. 110 tested, under 10 active. fluorescence change (kMESF span), kMESF (no concentration beside the values);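 active = compounds whose bead fluorescence drops by more than 37 kMESF across the dose range, marking them as dye quenchers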
# FAM quench CP1 – counter-screen for GRK2 aptamer inhibitors: fluorescent aptamer quenchers. shares compounds with GRK2 inh. Carboxyfluorescein RNA aptamer on beads, flow cytometry quenching; stronger effect = lower value. fluorescence response (% of DMSO), % at 10 µM. 2,000 tested, under 10 active;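 active = compounds that quench the bead-bound fluorescent RNA probe, cutting fluorescence to under half of the solvent control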;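 note: counterscreen run without GRK2 so only probe quenching by compound is measured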
# GRK2 CP2 – confirmation of human GRK2 inhibitors binding RNA aptamer site; shares compounds with GRK2 inh; bead-bound GRK2, FAM-aptamer displacement, flow cytometry; inhibition of aptamer binding, % at 10 µM; 360 tested, under 10 active; AID 504782;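 active = inhibition of aptamer binding above 40%, about triple the noise seen with nonglowing compounds, on plates passing quality control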;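 note: negative values mostly come from compounds that fluoresce themselves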
# FAM quench CP2 – counter-screen for GRK2 binding hits: quenchers of fluorescent RNA aptamer | shares compounds with GRK2 inh | 360 tested, under 10 active | carboxyfluorescein RNA aptamer beads, flow cytometry quenching; stronger effect = lower value | fluorescence response vs DMSO, % at 10 µM;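 active = response vs DMSO under 50%, meaning signal dropped by over half, treated as fluorescence quencher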;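 note: labelled aptamer on streptavidin beads without GRK2 as a quench counter-screen; 100% = bead fluorescence of DMSO wells and lower means quenching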
# FAM quench DR – quenches fluorescent RNA aptamer, GRK2 hit artifact; shares compounds with GRK2 inh; Bead-bound FAM RNA aptamer fluorescence quenching, flow cytometry; stronger effect = lower value; fluorescence ratio to DMSO, % at 11.1 µM; 35 tested, under 10 active; AID 588496;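 active = compounds that dim the fluorescent label, raw bead signal shifting by over 33 units between lowest and highest dose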
# Numbers without * were called inactive; / = no result given.
SMILES,FID counter,HCV NS3 hel inh,GPR7 antag,DAGLB inhibitor,GRK2 inh,core dimer inh,GRK2 inh confirm,FAM quench CP1,others
Cc1cc(Cl)c2oc(C(=O)NC3CCC(O)CC3)c(C)c2c1 (centres undefined),-34.5,-25.7,-0.9,-2.5,65.0*,-5.8,-0.3,96.6,
Cc1cc2ccccc2n1CCNC(=O)C(C)Oc1ccccc1 (centres undefined),-13.8,-28.2,-7.0,5.8,85.0*,-4.2,27.7,97.2,Aptamer quench 1=-120;FAM quench DR=101.0
Cc1ccc(NC(=O)CC2Oc3ccc(C)cc3NC2=O)c(C)c1 (centres undefined),-25.8,-22.0,-6.8,-5.9,0.0,-8.0,/,/,
N#Cc1c(SCC(=O)Nc2ccc(C(F)(F)F)cc2)sc2c(O)cc(=O)[nH]c12,-2.1,13.6,-3.6,7.1,0.0,1.7,/,/,
Cc1cc(C)nc(SCC(=O)NCc2ccco2)n1,-13.6,10.7,-14.4,0.8,4.0,-2.2,/,/,
Cc1nc(SCC(=O)NCc2ccco2)[nH]c(=O)c1C,2.9,-0.2,14.5,1.2,8.0,-7.0,/,/,GRK2 CP2=-26.5;FAM quench CP2=103.0
COc1ccc(-c2cc(C(=O)Nc3cccc(C(C)=O)c3)no2)cc1,-1.5,1.2,-10.4,1.8,0.0,4.7,-1.0,98.6,
COc1ccccc1CCNC(=O)C(=O)c1cn(CC(=O)N2CCOCC2)c2ccccc12,-43.2,6.9,0.7,-2.8,0.0,-3.6,/,/,
Cn1c(SCc2cccc([N+](=O)[O-])c2)nc2ccccc2c1=O,/,/,/,-8.4,47.0*,/,-0.9,99.9,
OC(c1ccc(OCc2ccccc2)cc1)c1nnc(-c2ccccc2)o1 (centres undefined),-0.9,2.0,-7.3,-3.3,5.0,3.5,-0.5,98.0,
C/C(Nc1ccc(Cl)cc1)=C1/CCOC1=O,/,/,/,1.7,/,/,/,/,
C=C(C)C(=O)Nc1cccc(C2=NOC3(C2)C[C@H](C(N)=O)N(C(=O)CC#N)C3)c1 (some centres undefined),/,/,/,/,67.0*,-14.9,16.2,102.2,Aptamer quench 1=6.5
Cc1noc(C)c1COc1cccc(C(=O)NCc2ccccc2Cl)c1,-21.6,0.6,-0.9,0.5,1.0,1.4,2.1,94.4,
CC(C)Oc1ccc(CNCC2(O)CCOC(C)(C)C2)cc1 (centres undefined),2.6,-0.9,-13.5,0.5,57.0*,-15.8,-1.8,100.8,
COc1ccc(S(=O)(=O)/N=C2/C=CC(=O)C(C)=C2C)cc1,2.3,0.6,1.1,3.0,3.0,11.8,/,/,
COc1ccc(NC(=O)CCS(=O)(=O)c2cccc3nonc23)c(OC)c1,2.8,1.9,-0.8,-1.7,1.0,0.7,/,/,GRK2 CP2=-6.2;FAM quench CP2=100.0
Cc1ccc(OCC(=O)c2c(N)n(C)c(=O)n(C)c2=O)c([N+](=O)[O-])n1,/,/,/,-1.0,77.0*,/,60.5*,96.4,Aptamer quench 1=18.6
Cc1cccc(C)c1NC(=O)CN(C)CC(=O)c1c(N)n(Cc2ccccc2)c(=O)n(C)c1=O,/,/,/,-2.5,0.0,/,-1.9,101.8,
CC(NCc1ccc(S(N)(=O)=O)cc1)C(=O)N1c2ccccc2CC1C (centres undefined),-0.6,-4.0,-4.5,0.3,1.0,3.3,/,/,
c1ccc(COc2ncnc3c2ncn3CCCNCCN2CCOCC2)cc1,/,/,/,1.4,/,/,/,/,
CN(Cc1ccc(Cl)c(Cl)c1)C(=O)c1ccccc1SCC(=O)N1CCCC1,/,/,/,2.4,/,/,/,/,
O=C(COC(=O)C1(c2ccc(Cl)cc2)CCCC1)NCc1ccco1,-25.4,0.7,9.4,-8.6,6.0,6.3,1.8,105.1,
CCn1ccnc1CNC(=O)c1ccc(OC2CCN(C(=O)COC)CC2)cc1,2.2,8.7,-6.9,1.5,0.0,-14.9,2.6,96.8,
COc1ncccc1C(=O)N1CCCC(C(=O)Nc2cccc(-c3ccc(F)cc3)c2)C1 (centres undefined),/,/,/,-2.4,/,/,/,/,
COc1ccc(/C=C/C(=O)Nc2ccc3nc4n(c(=O)c3c2)CCCC4)cc1,-1.3,1.7,-5.4,-1.6,0.0,4.7,/,/,
SMILES,FID counter,HCV NS3 hel inh,GPR7 antag,DAGLB inhibitor,GRK2 inh,core dimer inh,GRK2 inh confirm,FAM quench CP1,others
COCCN(C(=O)c1cc2c(s1)CCC2)c1c(N)n(CC(C)C)c(=O)[nH]c1=O,/,/,/,-0.3,43.0*,/,17.0,98.7,
O=C(CSc1oc(-c2cccs2)nc1S(=O)(=O)c1ccc(F)cc1)NCC1CCCO1 (centres undefined),-7.8,-2.7,-3.3,1.4,42.0*,17.2,2.4,102.1,
Cc1ccc(C2C3=C(CCCC3=O)Nc3nc(SCC(=O)NCc4ccco4)[nH]c(=O)c32)cc1 (centres undefined),-21.0,10.1,-0.7,0.9,2.0,4.7,/,/,GRK2 CP2=14.3;FAM quench CP2=101.0
COc1ccc(Cc2nnc(NC(=O)c3cccc(F)c3)s2)cc1OC,-35.2,-0.7,2.7,3.8,0.0,-2.4,/,/,
CSCC[C@H](NC(=O)[C@H]1N2C(=O)c3ccccc3C2SC1(C)C)C(=O)NCc1ccncc1 (some centres undefined),-23.1,7.3,-10.9,-0.1,0.0,4.6,/,/,
O=C(NCc1ccc(Cl)cc1)c1cc(S(=O)(=O)N2CCCCC2)c[nH]1,-48.2,-18.9,-9.8,-4.6,43.0*,7.1,2.2,96.3,
COc1ccc(N2CCN(C(=O)c3ccc(Cl)c(S(=O)(=O)N4CCCC4)c3)CC2)cc1,-33.1,-4.2,-4.9,0.4,4.0,1.2,/,/,
COc1ccc(Cl)cc1S(=O)(=O)N1CCN=C1Cc1ccccc1,-20.2,-4.0,-5.7,-0.2,0.0,0.5,/,/,
COc1cccc(OC)c1C(=O)OCC(=O)NCC(C)C,-8.4,2.2,-9.8,-1.0,96.0*,1.5,-3.1,94.8,
Cc1nc(NC(=O)c2ccccc2)sc1C1(C)CC(c2ccc(OC(F)(F)F)cc2)=NO1 (centres undefined),/,/,/,/,3.0,2.6,/,/,
C=CCOc1ccc(C2C(C(=O)c3ccco3)=C(O)C(=O)N2c2nnc(C)s2)cc1 (centres undefined),-23.2,15.7,-1.5,-1.2,73.0*,8.7,1.9,104.0,
CC1CCC(C(C)C)C(OC(=O)C[n+]2cccc(C(N)=O)c2)C1 (centres undefined),8.5,-34.0,-4.6,-0.2,0.0,-11.1,/,/,
COCCNC(=O)c1ccc(Cl)c(S(=O)(=O)Nc2cccc(C)c2C)c1,-19.9,-2.9,-6.5,0.3,65.0*,-5.9,/,/,GRK2 CP2=22.3;FAM quench CP2=99.0
